Measurements from ChEMBL document CHEMBL1143652, “Joys of molecules. 2. Endeavors in chemical biology and medicinal chemistry” (J Med Chem, 2005).
In brackets after ≈: the same amount, converted by molar mass.

Key:
[1] = tested on: Gallus gallus; assay: In vivo inhibition of angiogenesis in the chick chorioallantoic membrane (CAM) assay; format: functional
[2] = Inhibitory concentration against LN229 cell proliferation; format: functional, cell-based; conditions: Homo sapiens, LN-229
[3] = tested on: 1A9/ptx-10; assay: Inhibitory concentration against 1A9/PTX10 cell line; Range is 10-15 nM; format: functional, cell-based; conditions: Homo sapiens
[4] = tested on: MCF7; assay: Inhibitory concentration against MCF-7 human breast carcinoma cell line; Range is 10-15 nM; format: functional, cell-based
[5] = tested on: A549; assay: Inhibitory concentration against A549 human lung carcinoma cell line; Range is 10-15 nM; format: functional, cell-based
[6] = tested on: PC-3; assay: Inhibitory concentration against PC-3 human prostate carcinoma cell line; Range is 10-15 nM; format: functional, cell-based
[7] = tested on: A2780; assay: Inhibitory concentration against A2780/AD10 cell line; Range is 10-15 nM; format: functional, cell-based; conditions: Homo sapiens
[8] = tested on: 1A9; assay: Inhibitory concentration against 1A9 human ovarian carcinoma cell line; Range is 10-15 nM; format: functional, cell-based
[9] = biological target: T1, Sodium channel alpha subunits; brain (Types I, II, III) (Homo sapiens, UniProt P35498+Q99250+Q9NY46)
T1 sequence (Q99250 whole entry, looked up, other chains not shown): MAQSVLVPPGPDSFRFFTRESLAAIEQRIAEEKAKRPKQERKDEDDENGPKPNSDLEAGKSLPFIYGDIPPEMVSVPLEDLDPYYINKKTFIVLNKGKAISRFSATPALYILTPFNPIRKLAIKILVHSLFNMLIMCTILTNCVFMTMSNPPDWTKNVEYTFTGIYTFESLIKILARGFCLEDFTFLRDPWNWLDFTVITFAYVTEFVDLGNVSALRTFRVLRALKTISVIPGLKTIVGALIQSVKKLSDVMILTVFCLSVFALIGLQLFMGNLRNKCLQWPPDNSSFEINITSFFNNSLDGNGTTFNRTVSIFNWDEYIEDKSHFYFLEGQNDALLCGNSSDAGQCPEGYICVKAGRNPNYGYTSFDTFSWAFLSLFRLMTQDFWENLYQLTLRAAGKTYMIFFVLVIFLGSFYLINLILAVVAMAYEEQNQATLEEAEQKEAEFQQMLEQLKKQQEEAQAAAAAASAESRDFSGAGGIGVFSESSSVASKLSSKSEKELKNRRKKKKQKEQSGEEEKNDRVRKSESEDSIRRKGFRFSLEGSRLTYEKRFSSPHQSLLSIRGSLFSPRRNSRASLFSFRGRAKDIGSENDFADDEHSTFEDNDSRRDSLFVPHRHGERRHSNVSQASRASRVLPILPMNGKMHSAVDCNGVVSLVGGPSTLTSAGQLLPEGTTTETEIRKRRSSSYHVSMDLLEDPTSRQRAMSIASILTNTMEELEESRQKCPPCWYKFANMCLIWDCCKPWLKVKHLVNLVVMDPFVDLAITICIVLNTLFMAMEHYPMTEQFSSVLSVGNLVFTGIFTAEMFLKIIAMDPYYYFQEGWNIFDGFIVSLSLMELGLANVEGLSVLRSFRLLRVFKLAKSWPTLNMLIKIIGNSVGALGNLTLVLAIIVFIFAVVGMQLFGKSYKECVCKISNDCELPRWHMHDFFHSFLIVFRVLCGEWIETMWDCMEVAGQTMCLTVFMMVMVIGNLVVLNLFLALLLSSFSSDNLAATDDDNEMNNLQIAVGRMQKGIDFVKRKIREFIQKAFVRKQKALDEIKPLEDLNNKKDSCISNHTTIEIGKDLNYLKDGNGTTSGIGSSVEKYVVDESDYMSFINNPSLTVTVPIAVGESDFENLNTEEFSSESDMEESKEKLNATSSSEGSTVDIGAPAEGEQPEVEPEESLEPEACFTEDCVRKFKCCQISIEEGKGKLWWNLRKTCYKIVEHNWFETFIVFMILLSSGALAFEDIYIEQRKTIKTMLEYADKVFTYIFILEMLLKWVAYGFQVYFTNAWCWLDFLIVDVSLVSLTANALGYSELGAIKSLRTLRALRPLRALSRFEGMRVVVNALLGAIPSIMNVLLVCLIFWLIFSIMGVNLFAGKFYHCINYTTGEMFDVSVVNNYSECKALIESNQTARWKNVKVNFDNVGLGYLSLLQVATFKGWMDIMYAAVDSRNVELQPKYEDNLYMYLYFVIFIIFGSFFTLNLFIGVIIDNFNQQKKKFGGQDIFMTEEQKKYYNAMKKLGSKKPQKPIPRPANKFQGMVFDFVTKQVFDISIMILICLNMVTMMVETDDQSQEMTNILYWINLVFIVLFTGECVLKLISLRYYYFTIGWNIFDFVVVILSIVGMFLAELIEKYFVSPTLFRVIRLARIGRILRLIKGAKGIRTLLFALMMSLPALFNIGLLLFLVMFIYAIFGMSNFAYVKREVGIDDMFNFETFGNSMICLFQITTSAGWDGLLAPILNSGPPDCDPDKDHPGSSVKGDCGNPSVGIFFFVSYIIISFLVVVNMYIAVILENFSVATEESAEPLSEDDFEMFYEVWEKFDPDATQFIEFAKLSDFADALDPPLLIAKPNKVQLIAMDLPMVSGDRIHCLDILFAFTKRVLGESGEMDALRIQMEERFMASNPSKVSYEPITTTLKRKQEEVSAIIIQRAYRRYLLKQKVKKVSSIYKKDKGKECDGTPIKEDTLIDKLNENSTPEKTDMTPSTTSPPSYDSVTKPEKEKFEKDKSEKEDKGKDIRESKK
T1 sequence (Q9NY46 whole entry, looked up, other chains not shown): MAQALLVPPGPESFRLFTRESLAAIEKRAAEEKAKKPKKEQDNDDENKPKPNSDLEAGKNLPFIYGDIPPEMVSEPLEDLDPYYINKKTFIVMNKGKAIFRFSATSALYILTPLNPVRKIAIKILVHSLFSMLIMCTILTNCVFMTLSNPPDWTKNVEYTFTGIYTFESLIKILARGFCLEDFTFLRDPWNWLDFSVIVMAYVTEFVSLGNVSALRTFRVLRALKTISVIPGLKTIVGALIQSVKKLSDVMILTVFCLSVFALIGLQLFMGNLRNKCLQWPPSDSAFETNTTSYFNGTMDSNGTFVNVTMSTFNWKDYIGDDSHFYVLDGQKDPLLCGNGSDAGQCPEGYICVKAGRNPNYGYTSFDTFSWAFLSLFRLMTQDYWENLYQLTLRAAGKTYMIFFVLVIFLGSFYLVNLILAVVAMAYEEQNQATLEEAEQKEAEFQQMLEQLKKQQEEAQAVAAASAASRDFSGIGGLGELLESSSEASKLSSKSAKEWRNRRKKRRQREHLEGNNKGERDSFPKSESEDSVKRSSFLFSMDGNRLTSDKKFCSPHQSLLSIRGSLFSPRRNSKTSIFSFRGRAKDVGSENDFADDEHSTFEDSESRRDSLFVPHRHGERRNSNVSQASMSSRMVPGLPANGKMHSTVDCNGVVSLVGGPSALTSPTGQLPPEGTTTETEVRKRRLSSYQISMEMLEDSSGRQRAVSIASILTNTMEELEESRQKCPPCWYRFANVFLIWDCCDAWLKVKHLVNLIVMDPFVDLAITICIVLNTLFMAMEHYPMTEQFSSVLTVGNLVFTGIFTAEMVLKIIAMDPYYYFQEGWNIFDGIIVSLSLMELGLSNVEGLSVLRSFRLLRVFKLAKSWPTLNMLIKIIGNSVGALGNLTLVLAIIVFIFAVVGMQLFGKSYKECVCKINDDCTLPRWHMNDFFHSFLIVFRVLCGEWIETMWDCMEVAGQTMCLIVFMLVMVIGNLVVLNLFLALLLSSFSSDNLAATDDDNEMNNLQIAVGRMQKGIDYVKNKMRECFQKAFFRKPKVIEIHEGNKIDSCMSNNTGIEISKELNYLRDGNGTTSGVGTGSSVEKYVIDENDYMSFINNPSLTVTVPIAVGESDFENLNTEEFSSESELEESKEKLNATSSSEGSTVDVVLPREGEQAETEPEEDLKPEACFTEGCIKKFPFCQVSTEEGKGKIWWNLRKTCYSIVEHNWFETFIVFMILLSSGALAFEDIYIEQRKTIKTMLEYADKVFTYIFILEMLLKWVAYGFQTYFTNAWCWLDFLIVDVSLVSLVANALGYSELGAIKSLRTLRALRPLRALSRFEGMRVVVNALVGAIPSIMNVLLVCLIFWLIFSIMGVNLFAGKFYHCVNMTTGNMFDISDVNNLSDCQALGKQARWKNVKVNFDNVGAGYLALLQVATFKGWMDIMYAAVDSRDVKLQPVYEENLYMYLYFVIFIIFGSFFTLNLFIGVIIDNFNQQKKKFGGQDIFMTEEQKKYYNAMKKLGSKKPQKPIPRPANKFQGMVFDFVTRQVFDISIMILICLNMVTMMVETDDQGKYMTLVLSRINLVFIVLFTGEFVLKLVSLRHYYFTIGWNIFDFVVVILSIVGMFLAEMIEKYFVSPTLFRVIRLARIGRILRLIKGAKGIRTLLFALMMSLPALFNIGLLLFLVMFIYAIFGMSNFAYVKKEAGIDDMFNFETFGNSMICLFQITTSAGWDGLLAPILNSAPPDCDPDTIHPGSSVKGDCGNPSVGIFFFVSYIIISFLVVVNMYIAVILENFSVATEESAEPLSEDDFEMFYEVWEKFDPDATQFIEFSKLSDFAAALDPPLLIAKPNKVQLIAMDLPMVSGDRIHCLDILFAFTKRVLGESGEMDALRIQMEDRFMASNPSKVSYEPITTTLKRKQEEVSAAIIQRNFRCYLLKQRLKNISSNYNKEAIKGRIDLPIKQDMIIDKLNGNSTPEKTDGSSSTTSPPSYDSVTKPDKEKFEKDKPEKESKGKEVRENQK

[10] = biological target: T1, Sodium channel alpha subunits; brain (Types I, II, III); assay: Inhibitory concentration against synaptosomes using [3H]PbTx-3; format: subcellular
[11] = biological target: T1, Sodium channel alpha subunits; brain (Types I, II, III); assay: Inhibitory concentration against synaptosome using [3H]PbTx-3
[12] = tested on: 1A9; assay: Inhibitory concentration against human ovarian 1A9 tumor cells; format: functional, cell-based
[13] = biological target: Tubulin beta-4B chain (Homo sapiens) (UniProt P68371); assay: (§1) Tubulin polymerization at a concentration of 100 uM incubated for 90 minutes
Tubulin beta-4B chain (Homo sapiens), sequence (P68371 whole entry): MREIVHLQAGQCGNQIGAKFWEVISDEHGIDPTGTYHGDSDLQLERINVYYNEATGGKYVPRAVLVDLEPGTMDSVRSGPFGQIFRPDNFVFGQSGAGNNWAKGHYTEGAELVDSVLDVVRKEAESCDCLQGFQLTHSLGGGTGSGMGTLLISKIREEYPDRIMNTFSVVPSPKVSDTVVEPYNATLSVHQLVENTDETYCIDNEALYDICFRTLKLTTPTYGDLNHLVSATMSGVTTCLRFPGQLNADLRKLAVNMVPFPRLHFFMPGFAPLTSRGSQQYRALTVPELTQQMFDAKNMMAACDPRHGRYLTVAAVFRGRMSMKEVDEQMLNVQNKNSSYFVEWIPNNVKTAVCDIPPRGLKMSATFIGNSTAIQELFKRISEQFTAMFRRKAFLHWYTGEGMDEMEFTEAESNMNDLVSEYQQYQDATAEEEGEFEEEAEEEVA
Procedure, shortened: (§2)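 Tubulin polymerization was read as percent polymerization, with test drug at 100 µM and a 90 min incubation.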

[14] = biological target: Tubulin beta-4B chain (Homo sapiens) (UniProt P68371); assay: as §1; format: functional; procedure, shortened: as §2
[15] = tested on: PC-3; assay: Inhibitory concentration against PC-3 human prostate carcinoma cell line; Inactive upto 1 uM; format: functional, cell-based
[16] = tested on: 1A9/ptx-10; assay: Inhibitory concentration against 1A9/PTX10 cell line; Inactive upto 1 uM; format: functional, cell-based, Homo sapiens
[17] = tested on: MCF7; assay: Inhibitory concentration against MCF-7 human breast carcinoma cell line; Inactive upto 1 uM; format: functional, cell-based
[18] = tested on: 1A9; assay: Inhibitory concentration against 1A9 human ovarian carcinoma cell line; Inactive upto 1 uM; format: functional, cell-based
[19] = tested on: A2780; assay: Inhibitory concentration against A2780/AD10 cell line; Inactive upto 1 uM; format: functional, cell-based, Homo sapiens
[20] = tested on: A549; assay: Inhibitory concentration against A549 human lung carcinoma cell line; Inactive upto 1 uM; format: functional, cell-based
[21] = biological target: T2, Bile acid receptor (Homo sapiens, UniProt Q96RI1); assay: Effective concentration against farnesoid X receptor (FXR); range is 5-10 uM
T2 sequence (Q96RI1 whole entry): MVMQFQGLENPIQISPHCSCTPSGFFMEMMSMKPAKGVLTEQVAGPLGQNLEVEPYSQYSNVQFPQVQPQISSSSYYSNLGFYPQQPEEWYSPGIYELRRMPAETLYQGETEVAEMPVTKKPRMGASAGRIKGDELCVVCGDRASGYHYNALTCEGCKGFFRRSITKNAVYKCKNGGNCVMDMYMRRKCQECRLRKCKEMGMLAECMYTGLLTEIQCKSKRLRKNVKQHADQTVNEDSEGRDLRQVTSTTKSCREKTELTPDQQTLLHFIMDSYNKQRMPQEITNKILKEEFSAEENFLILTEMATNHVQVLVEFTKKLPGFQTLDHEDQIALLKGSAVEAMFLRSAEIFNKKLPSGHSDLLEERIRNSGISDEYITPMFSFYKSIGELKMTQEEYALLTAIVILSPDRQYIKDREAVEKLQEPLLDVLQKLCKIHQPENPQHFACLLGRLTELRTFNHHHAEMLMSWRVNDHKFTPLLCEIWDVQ

[22] = biological target: T2, Bile acid receptor; assay: Effective concentration towards farnesoid X receptor (FXR); Range is 5-10 uM
[23] = tested on: OVCAR-3; assay: Cytotoxicity by measuring inhibitory concentration against ovcar-3 tumor cell line; 10e-10; format: functional, cell-based; conditions: Homo sapiens
[24] = tested on: OVCAR-3; assay: Cytotoxicity by measuring inhibitory concentration against ovcar-3 tumor cell line; format: functional, cell-based, Homo sapiens; conditions: Homo sapiens, OVCAR-3
[25] = biological target: T3, Peroxisome proliferator-activated receptor delta (Homo sapiens, UniProt Q03181); assay: Effective concentration towards PPAR delta
[26] = biological target: T3, Peroxisome proliferator-activated receptor delta; assay: Effective concentration against PPAR delta receptor
[27] = biological target: Polyunsaturated fatty acid 5-lipoxygenase (Homo sapiens, UniProt P09917); assay: Effective concentration required to inhibit 5-lipoxygenase by 50%
[28] = tested on: P388; assay: Cytotoxicity against leukemia P-388 tumor cells; format: functional; conditions: Mus musculus, read-out: ED50 (the source's name)
[29] = tested on: P388; assay: Cytotoxicity against P-388 cancer cell line; format: functional, Homo sapiens; conditions: Mus musculus, read-out: ED50 (the source's name)
[30] = tested on: OVCAR-3; assay: Cytotoxicity by measuring inhibitory concentration against ovcar-3 tumor cell line; Inactive; format: functional, cell-based, Homo sapiens
[31] = tested on: MOLT-4; assay: Inhibitory concentration against MOLT-4 human T-cells; format: functional, cell-based
[32] = tested on: MOLT-4; assay: Inhibitory concentration against MOLT-4 human T-cells; 10e-11; format: functional, cell-based
[33] = tested on: A2780; assay: Inhibitory concentration against A2780/AD10 cell line; Range is 2-5 nM; format: functional, cell-based; conditions: Homo sapiens
[34] = tested on: MCF7; assay: Inhibitory concentration against MCF-7 human breast carcinoma cell line; Range is 2-5 nM; format: functional, cell-based
[35] = tested on: 1A9/ptx-10; assay: Inhibitory concentration against 1A9/PTX10 cell line; Range is 2-5 nM; format: functional, cell-based; conditions: Homo sapiens
[36] = tested on: PC-3; assay: Inhibitory concentration against PC-3 human prostate carcinoma cell line; Range is 2-5 nM; format: functional, cell-based
[37] = tested on: 1A9; assay: Inhibitory concentration against 1A9 human ovarian carcinoma cell line; Range is 2-5 nM; format: functional, cell-based
[38] = tested on: A549; assay: Inhibitory concentration against A549 human lung carcinoma cell line; Range is 2-5 nM; format: functional, cell-based
[39] = biological target: T4, Integrin alpha-IIb/beta-3 (Homo sapiens, UniProt P05106+P08514); assay: Inhibitory concentration against integrin alpha-2b beta3; format: protein-complex assay
[40] = biological target: T4, Integrin alpha-IIb/beta-3; assay: Inhibitory concentration against alpha IIb beta-3 receptor; format: protein-complex assay
[41] = biological target: Peptidyl-prolyl cis-trans isomerase FKBP1A (Homo sapiens, UniProt P62942); assay: Inhibitory concentration against binding to FKBP12
Peptidyl-prolyl cis-trans isomerase FKBP1A, sequence (P62942 whole entry): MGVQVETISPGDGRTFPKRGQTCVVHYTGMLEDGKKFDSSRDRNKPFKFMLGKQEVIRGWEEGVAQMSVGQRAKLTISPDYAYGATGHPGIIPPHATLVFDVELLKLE

`N=C(N)NCCOc1ccc(C(=O)NC[C@H](NS(=O)(=O)c2ccccc2)C(=O)O)cc1[N+](=O)[O-]` gave a Dose [1] of 30 ug/embryo.
`COc1c(C(C)n2cnc3ncccc32)ccc2c1C=CC(C)(C)O2` (stereo not given) showed an IC50 [2] of 26000 nM.
With `CC(C)[C@@H]1NC(=O)[C@@H](NC(=O)[C@H](O)C(C)C)Cc2ccc3c(c2)[C@]24C5=C(N=C1O5)c1nc(Cl)c(o1)-c1c(Cl)[nH]c5cccc(c15)-c1cccc2c1N[C@@H]4O3` the IC50 [3] was 15 nM, the IC50 [4] was 15 nM and the IC50 [5] was 15 nM. It also gave an IC50 [6] of 15 nM, an IC50 [7] of 15 nM and an IC50 [8] of 15 nM.
With `C=C(C=O)C[C@@H]1C[C@H](O)[C@]2(C)O[C@@H]3C[C@@H]4O[C@@H]5C[C@]6(C)O[C@]7(C)C(C)=CC(=O)O[C@H]7C[C@H]6O[C@@]5(C)C/C=C\[C@H]4O[C@H]3C[C@H]2O1` [TRUNCATED BREVETOXIN B] the Binding [9] was 18 nM, the IC50 [10] was > 10000 nM and the IC50 [11] was > 10000 nM.
With `CO[C@]12C=C[C@](C)(O1)[C@@H](OC(=O)/C=C/c1cn(C)cn1)C[C@H]1C(C)=CC[C@H](C(C)C)[C@H]1/C=C\2COC1OCC(O)C(O)C1OC(C)=O` (stereo not given in full) the IC50 [12] was 40 nM, the TP [13] was 54% and the TP [14] was 54%.
With `CC(C)[C@@H]1NC(=O)[C@@H](NC(=O)OCc2ccccc2)Cc2ccc3c(c2)[C@]2(C4=C(C=O)N=C1O4)c1cccc(Br)c1N[C@@H]2O3` the IC50 [15] was “Inactive”, the IC50 [16] was “Inactive” and the IC50 [17] was “Inactive”. The IC50 [18] was “Inactive”, the IC50 [19] was “Inactive” and the IC50 [20] was “Inactive”.
With `COc1c(CN(C(=O)C2CC2)c2ccccc2)ccc2c1OC(C)(C)C=C2` the EC50 [21] was 10000 nM and the EC50 [22] was 10000 nM.
Molecule `CC(=O)OC1C(=O)[C@@]2(C)[C@H]([C@H](OC(=O)c3ccsc3)[C@]3(O)C[C@H](OC(=O)[C@H](O)[C@@H](NC(=O)c4ccccc4)c4ccccc4)C(C)=C1C3(C)C)[C@]1(OC(C)=O)CO[C@@H]1C[C@@H]2O` (stereo not given in full) has an IC50 [23] of 0.67 nM and an IC50 [24] of 0.671 nM.
For `CC(C)N(Cc1cccc2c1OC(C)(C)C=C2)C(=O)c1ccc(-c2ccccc2)cc1`, the EC50 [25] was 1000 nM and the EC50 [26] was 1 nM.
Molecule `O=C(O)CCC[C@H](O)\C=C/C=C/C=C/[C@H](O)C/C=C\CCCCC(F)(F)F` has an EC50 [27] of 3 nM.
`CC(C)=CC[C@@H]1C(=O)C2=C(OC(C)(C)C=C2)C(=O)[C@@]12OC(=O)C1=C[C@]3(O)C[C@H]4C(C)(C)OC(CC=C(C)C)(C3=O)[C@]14O2` [LATERIFLORONE] gave an EC50 [28] of 5.4 µg/mL (≈ 9.33 µM) and an EC50 [29] of 5.4 µg/mL (≈ 9.33 µM).
In the case of `CC(=O)O[C@@H]1C2=C(C)[C@H](OC(=O)[C@H](O)[C@@H](NC(=O)c3ccccc3)c3ccccc3)C[C@@](O)([C@@H](OC(=O)c3ccccc3)c3ccccc3[C@H]1OC(C)=O)C2(C)C`, the IC50 [30] is reported as “Not Active”.
Work on `C=C(C=O)C[C@@H]1C[C@H](O)[C@]2(C)O[C@@H]3C[C@@H]4O[C@@H]5C[C@]6(C)O[C@]7(C)CC[C@@H]8O[C@@H]9C[C@]%10(C)O[C@@H]%11C(C)=CC(=O)O[C@H]%11C[C@H]%10O[C@H]9C[C@@H](C)[C@H]8O[C@H]7C[C@H]6O[C@@]5(C)C/C=C\[C@H]4O[C@H]3C[C@H]2O1` [BREVETOXIN B] yielded a Binding [9] of 18 nM, an IC50 [10] of 15.02 nM and an IC50 [11] of 15.02 nM.
For `COC(=O)N/C(C)=C1/C(=C/COC(=O)c2ccc([N+](=O)[O-])cc2)[C@@](O)(CC=O)C#C/C=C\C#C[C@@H]1O`, the IC50 [31] was 0.044 nM and the IC50 [32] was 0.044 nM.
Work on `[H][C@]12Nc3c4cccc3[C@]13C1=C(N=C(O1)[C@H](C(C)C)NC(=O)[C@@H](NC(=O)[C@@H](O)C(C)C)Cc1ccc(c3c1)O2)c1nc(Cl)c(o1)-c1c(Cl)[nH]c2cccc-4c12` [DIAZONAMIDE A] yielded an IC50 [33] of 5 nM, an IC50 [34] of 5 nM and an IC50 [35] of 5 nM. For the same molecule, the IC50 [36] was 5 nM, the IC50 [37] was 5 nM and the IC50 [38] was 5 nM.
For `N=C(N)N1CCN(c2ccc(C(=O)NC[C@H](NS(=O)(=O)c3c(O)ccc4ccccc34)C(=O)O)cc2[N+](=O)[O-])CC1`, the IC50 [39] was 14 nM and the IC50 [40] was 14 nM.
`CO[C@H]1C[C@@H]2CC[C@@H](C)[C@@](O)(O2)C(=O)C(=O)N2CCCC[C@H]2C(=O)N[C@H](CCc2ccccc2)C(=O)NCC(=O)N(C)CC(=O)O[C@H]1C` gave an IC50 [41] of 9.6 nM.
With `CC(C)[C@H](O)C(=O)N[C@H]1Cc2ccc(O)c(c2)[C@]2(C(=O)Nc3ccccc32)C2=C(CO)N=C(O2)[C@H](C(C)C)NC1=O` the IC50 [15] was “Inactive”, the IC50 [16] was “Inactive” and the IC50 [17] was “Inactive”. For the same molecule, the IC50 [18] was “Inactive”, the IC50 [19] was “Inactive” and the IC50 [20] was “Inactive”.
